Measurements published in ChEMBL document CHEMBL1781963, “Discovery of novel hepatoselective HMG-CoA reductase inhibitors for treating hypercholesterolemia: a bench-to-bedside case study on tissue selective drug distribution” (Bioorg Med Chem Lett, 2011).

Assays:
[1] = Oral bioavailability in rat at 10 mg/kg; assay type: ADME, organism-based; settings: in vivo
In short: (§1)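 Rat and dog given 1 mg/kg iv, or po at 10 mg/kg (rat) or 5 mg/kg (dog). Plasma sampled to 24 h. AUC(0-24) as free drug using plasma protein binding values. Geometric mean of n = 2 animals/group; dog po n = 3 or n = 1.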

[2] = Half life in dog at 1 mg/kg, iv; assay type: ADME, organism-based, Canis lupus familiaris; design: dose 1 mg/kg, route intravenous; settings: in vivo
In short: (§2)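 Intravenous 1 mg/kg dose in rat or dog. Terminal half-life was derived from plasma concentrations and is reported as the geometric mean of n = 2 animals per group.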

Homo sapiens [3] = assay: Inhibition of HMG-CoA reductase in human assessed as decrease in AUC (0 to 72 hrs) of mevalonate level in plasma at 40 mg administered as single dose relative to control; assay type: functional
Homo sapiens [4] = assay: Inhibition of HMG-CoA reductase in human assessed as decrease in AUC (0 to 24 hrs) of mevalonate level in plasma at 40 mg administered as single dose relative to control; assay type: functional
[5] = target: T1, 3-hydroxy-3-methylglutaryl-coenzyme A reductase (Rattus norvegicus, UniProt P51639); assay: Inhibition of HMG-CoA reductase in Sprague-Dawley rat liver microsomes using [14C]HMG-CoA as substrate preincubated for 0.5 hrs before substrate addition measured after 0.75 hrs by beta scintillation counting; design: species or system Microsome
T1 sequence (P51639 whole entry): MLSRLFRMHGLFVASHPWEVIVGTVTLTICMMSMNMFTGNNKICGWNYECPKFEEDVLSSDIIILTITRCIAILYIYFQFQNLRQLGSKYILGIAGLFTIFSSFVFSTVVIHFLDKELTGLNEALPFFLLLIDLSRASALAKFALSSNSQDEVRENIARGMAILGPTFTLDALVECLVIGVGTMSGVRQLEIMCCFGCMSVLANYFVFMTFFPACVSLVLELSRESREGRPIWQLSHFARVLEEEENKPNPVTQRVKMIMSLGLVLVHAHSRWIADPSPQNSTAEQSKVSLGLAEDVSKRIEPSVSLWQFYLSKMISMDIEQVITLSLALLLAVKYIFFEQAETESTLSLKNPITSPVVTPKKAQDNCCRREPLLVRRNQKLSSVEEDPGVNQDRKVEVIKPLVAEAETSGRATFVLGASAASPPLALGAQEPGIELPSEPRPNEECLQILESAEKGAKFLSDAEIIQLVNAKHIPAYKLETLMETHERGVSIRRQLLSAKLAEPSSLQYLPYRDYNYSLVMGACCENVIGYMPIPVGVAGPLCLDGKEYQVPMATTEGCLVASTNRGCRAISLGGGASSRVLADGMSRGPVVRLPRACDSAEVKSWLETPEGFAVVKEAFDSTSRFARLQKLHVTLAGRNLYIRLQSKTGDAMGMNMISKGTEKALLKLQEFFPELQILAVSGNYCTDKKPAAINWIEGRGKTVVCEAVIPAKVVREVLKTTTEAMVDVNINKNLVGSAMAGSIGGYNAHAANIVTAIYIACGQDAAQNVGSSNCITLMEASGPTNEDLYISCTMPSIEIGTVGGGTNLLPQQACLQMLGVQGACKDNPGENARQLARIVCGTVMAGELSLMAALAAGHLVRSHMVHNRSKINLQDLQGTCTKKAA
In short: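 Enzyme inhibition was measured in an HMG-CoA reductase preparation from rat microsomes. IC50 is reported as mean ± SEM of n ≥ 2 independent determinations.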

[6] = AUC (0 to infinity) in human plasma at 240 mg administered as single dose; assay type: ADME, cell-free; design: dose 240 mg, time infinity
In short: (§3)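 Phase 1 single ascending oral dose in healthy volunteers, about 5–6 subjects per dose. Total plasma drug Cmax and AUC(0-∞) were measured. Free-drug exposures were derived using plasma protein binding.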

[7] = Cmax in human plasma at 320 mg administered as single dose; assay type: ADME, organism-based; design: dose 320 mg; in short: as §3
Plasma [8] = assay: fAUC (0 to infinity) in human plasma at 320 mg administered as single dose; assay type: ADME, cell-free
In short: (§4)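 Phase 1 single ascending oral dose in healthy volunteers, with N per dose group. Total plasma Cmax and AUC(0-∞) were measured. Free-drug exposures were derived from these using plasma protein binding (human plasma fu measured at 0.5 μg/mL).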

[9] = Systemic plasma clearance in rat at 1 mg/kg, iv; assay type: ADME, organism-based; design: dose 1 mg/kg, route intravenous; in short: as §1
Rattus norvegicus = assay: fAUC (0 to 24 hrs) in rat at 10 mg/kg, po; assay type: ADME, organism-based; design: dose 10 mg/kg, route oral; settings: in vivo; in short: as §1
Homo sapiens [10] = assay: Inhibition of HMG-CoA reductase in human assessed as decrease in AUC (0 to 24 hrs) of mevalonate level in plasma at 320 mg administered as single dose relative to control; assay type: organism-based; settings: in vivo
[11] = Volume of distribution at steady state in dog at 1 mg/kg, iv; assay type: ADME, organism-based, Canis lupus familiaris; design: dose 1 mg/kg, route intravenous; settings: in vivo, read-out: Vdss; in short: as §1
[12] = Terminal half life in human plasma at 40 mg administered as single dose; assay type: ADME, cell-free; settings: read-out: beta t1/2 (converted)
Canis familiaris = assay: fCmax in dog at 5 mg/kg, po; assay type: ADME, organism-based, Canis lupus familiaris; design: dose 5 mg/kg, route oral; settings: in vivo
In short: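 Single po dose: rat 10 mg/kg (n = 2), dog 5 mg/kg (n = 1 or 3 animals). Values are geometric means. Cmax is given as free drug concentration using plasma protein binding values, which were determined at 0.5 μg/mL.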

[13] = Volume of distribution at steady state in rat at 1 mg/kg, iv; assay type: ADME, organism-based; design: dose 1 mg/kg, route intravenous; settings: in vivo, read-out: Vdss; in short: as §1
[14] = AUC (0 to infinity) in human plasma at 10 mg administered as single dose; assay type: ADME, cell-free; design: dose 10 mg, time infinity; in short: as §3
[15] = Fraction unbound in dog plasma at 0.5 ug/ml; assay type: ADME, cell-free, Canis lupus familiaris
In short: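 Unbound fraction in rat, dog or human plasma, measured at a drug concentration of 0.5 μg/mL.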

Hepatocyte = assay: Inhibition of cholesterol synthesis in rat hepatocytes assessed as reduction of [14C]-cholesterol level using [14C]-acetic acid preincubated for 4 hrs before addition of [14C]-acetic acid by liquid scintillation counting; assay type: functional, cell-based
In short: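 Cholesterol synthesis inhibition measured in rat hepatocytes and rat myocyte cell line, giving IC50 for each. Mean ± SEM of n ≥ 2 independent determinations.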

[16] = AUC (0 to infinity) in human plasma at 40 mg administered as single dose; assay type: ADME, cell-free; design: dose 40 mg, time infinity; in short: as §3
[17] = Half life in rat at 1 mg/kg, iv; assay type: ADME, organism-based; design: dose 1 mg/kg, route intravenous; settings: in vivo; in short: as §2
Homo sapiens [18] = assay: Inhibition of HMG-CoA reductase in human assessed as decrease in AUC (0 to 72 hrs) of mevalonate level in plasma at 10 mg administered as single dose relative to control; assay type: functional
[19] = Terminal half life in human plasma at 80 mg administered as single dose; assay type: ADME, cell-free; settings: read-out: beta t1/2 (converted)
[20] = Cmax in human plasma at 160 mg administered as single dose; assay type: ADME, organism-based; design: dose 160 mg; in short: as §3
[21] = Terminal half life in human plasma at 5 mg administered as single dose; assay type: ADME, cell-free; settings: read-out: beta t1/2 (converted)
Plasma [22] = assay: fAUC (0 to infinity) in human plasma at 20 mg administered as single dose; assay type: ADME, cell-free; in short: as §4
[23] = Terminal half life in human plasma at 1 mg administered as single dose; assay type: ADME, cell-free; settings: read-out: beta t1/2 (converted)
Plasma [24] = assay: fCmax in human plasma at 160 mg administered as single dose; assay type: ADME, cell-free; in short: as §4
[25] = AUC (0 to infinity) in human plasma at 5 mg administered as single dose; assay type: ADME, cell-free; design: dose 5 mg, time infinity; in short: as §3
[26] = AUC (0 to infinity) in human plasma at 80 mg administered as single dose; assay type: ADME, cell-free; design: dose 80 mg, time infinity; in short: as §3

Row | Structure (SMILES) | bioavailability [1] | half-life [2] | inhibition (INH) (Homo sapiens [3]) | inhibition (INH) (Homo sapiens [4]) | IC50 [5] | clearance [9] | fAUC (Rattus norvegicus) | Vd [11] | half-life [12] | fCmax (Canis familiaris) | Vd [13] | fraction unbound at 0.5 ug/ml [15] | AUC(0-inf) [16] | half-life [17] | further results
1 | O=C([O-])C[C@H](O)C[C@H](O)CCn1c(-c2ccc(F)cc2)nc(C(=O)NCc2cccc(F)c2)c1C1CC1.[Na+] | 0.3% | 0.27 h | -19% | -39% | 1.2 nM | 39 mL/min/kg | 2.7 ng·h/mL | 0.1 L/kg | 3.22 h | 5.4 ng/mL | 0.17 L/kg | 0.43 | 6.27 ng·h/mL | 0.43 h | AUC(0-inf) [6]: 27.2 ng·h/mL; Cmax [7]: 44.1 ng/mL; fAUC (Plasma [8]): 10.4 ng·h/mL; inhibition (INH) (Homo sapiens [10]): -61%; AUC(0-inf) [14]: 2.71 ng·h/mL; IC50 (Hepatocyte): 0.1 nM; inhibition (INH) (Homo sapiens [18]): -13%
2 | Cc1ccc(CNC(=O)c2nn(-c3ccc(F)cc3)c(CC[C@@H](O)C[C@@H](O)CC(=O)O)c2C(C)C)cc1 | 6% | 0.78 h | -3% | -41% | 1 nM | 27 mL/min/kg | 6.4 ng·h/mL | 0.1 L/kg | 8.57 h | 51.5 ng/mL | 0.14 L/kg | 0.032 | 5110 ng·h/mL | 0.34 h | half-life [19]: 6.28 h; Cmax [20]: 6810 ng/mL; half-life [21]: 4.54 h; fAUC (Plasma [22]): 98.4 ng·h/mL; half-life [23]: 2.55 h; fCmax (Plasma [24]): 347 ng/mL; AUC(0-inf) [25]: 434 ng·h/mL; AUC(0-inf) [26]: 11800 ng·h/mL
